Where a chain is given by its changes, count along the chain named. Active and inactive are the calls of the source. The calls are words filed in the database; no cut-off is given here.
Tests used:
[1] = Plasma protein binding in rat serum by equilibrium dialysis method; assay type: ADME, cell-free; settings: read-out: PPB (converted)
Method in brief: (§1)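 Protein binding measured by equilibrium dialysis against rat or human serum.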

[2] = Plasma protein binding in human serum by equilibrium dialysis method; assay type: ADME, cell-free; settings: read-out: PPB (converted); method in brief: as §1
Plasma = experiment: Drug level in Sprague-Dawley rat plasma at 10 mg/kg, po; assay type: ADME, organism-based; parameters: dose 10 mg/kg, route oral; settings: in vivo
Method in brief: (§2)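 Rats dosed orally at 10 mpk. Plasma, brain and CSF sampled at 2 h and concentrations determined by bioanalysis.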

Brain = experiment: Drug level Sprague-Dawley rat brain at 10 mg/kg, po; assay type: ADME, organism-based; parameters: dose 10 mg/kg, route oral; settings: in vivo, read-out: Drug uptake; method in brief: as §2
Cerebrospinal fluid = experiment: Drug level in Sprague-Dawley rat cerebrospinal fluid at 10 mg/kg, po; assay type: ADME, organism-based; parameters: dose 10 mg/kg, route oral; settings: in vivo, read-out: Drug uptake; method in brief: as §2
[3] = Ratio of drug level in brain to plasma of Sprague-Dawley rat at 10 mg/kg, po; assay type: ADME, organism-based; parameters: dose 10 mg/kg, route oral; settings: read-out: BPR; method in brief: as §2
[4] = Lipophilicity, log P of the compound; assay type: physicochemical; settings: octanol/water
[5] = Oral bioavailability in rat at 3 mg/kg; assay type: ADME, organism-based; settings: in vivo
Method in brief: (§3)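 Rats (n = 2) dosed orally at 3 mg/kg and IV at 1 mg/kg. Interanimal variability under 20% for all values.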

[6] = Clearance in rat at 3 mg/kg, po and 1 mg/kg, iv; assay type: ADME, organism-based; settings: in vivo; method in brief: as §3
[7] = Oral bioavailability in dog at 3 mg/kg; assay type: ADME, organism-based, Canis lupus familiaris; settings: in vivo
Method in brief: (§4)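 Dog PK, n = 2 animals. Given orally at 3 mg/kg and intravenously at 1 mg/kg. Interanimal variability under 20% for all values.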

[8] = Half life in dog at 3 mg/kg, po and 1 mg/kg, iv; assay type: ADME, organism-based, Canis lupus familiaris; settings: in vivo; method in brief: as §4
[9] = Oral bioavailability in rhesus monkey; assay type: ADME, organism-based, Macaca mulatta; settings: in vivo
[10] = Half life in rhesus monkey; assay type: ADME, organism-based, Macaca mulatta; settings: in vivo
[11] = Metabolic stability in rat NADPH-fortified hepatic microsomes assessed as oxidative metabolism; assay type: ADME, Liver
Method in brief: (§5)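 Compound incubated with NADPH-fortified hepatic microsomes from rat, dog, monkey or human. Oxidative metabolism monitored.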

[12] = Metabolic stability in dog NADPH-fortified hepatic microsomes assessed as oxidative metabolism; assay type: ADME, Canis lupus familiaris, Liver; method in brief: as §5
[13] = target: T1, Muscarinic acetylcholine receptor M1 (Homo sapiens) (UniProt P11229); experiment: Agonist activity at human muscarinic M1 receptor expressed in CHONFAT cells assessed as increase in calcium mobilization at 10 uM preincubated for 4 mins measured after 1 hr by FLIPR assay; assay type: functional, cell-based
T1 sequence (whole entry): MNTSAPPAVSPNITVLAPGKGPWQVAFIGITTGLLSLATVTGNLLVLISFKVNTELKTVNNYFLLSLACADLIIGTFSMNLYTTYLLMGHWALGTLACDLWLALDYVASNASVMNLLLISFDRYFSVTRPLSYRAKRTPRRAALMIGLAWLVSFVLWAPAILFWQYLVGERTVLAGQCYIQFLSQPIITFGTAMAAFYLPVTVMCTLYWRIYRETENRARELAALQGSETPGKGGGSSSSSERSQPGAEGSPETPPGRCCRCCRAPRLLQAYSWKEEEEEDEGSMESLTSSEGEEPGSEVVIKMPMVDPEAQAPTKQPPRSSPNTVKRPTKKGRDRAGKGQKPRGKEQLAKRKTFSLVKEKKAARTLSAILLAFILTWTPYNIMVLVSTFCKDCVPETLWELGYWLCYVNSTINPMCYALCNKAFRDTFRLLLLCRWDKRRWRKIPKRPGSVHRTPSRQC

[14] = target: T2, Muscarinic acetylcholine receptor M2 (Homo sapiens) (UniProt P08172); experiment: Agonist activity at human muscarinic M2 receptor expressed in CHONFAT cells assessed as increase in acetylcholine-induced calcium mobilization at 10 uM preincubated for 4 mins measured after 1 hr by FLIPR assay; assay type: functional, cell-based
T2 sequence (whole entry): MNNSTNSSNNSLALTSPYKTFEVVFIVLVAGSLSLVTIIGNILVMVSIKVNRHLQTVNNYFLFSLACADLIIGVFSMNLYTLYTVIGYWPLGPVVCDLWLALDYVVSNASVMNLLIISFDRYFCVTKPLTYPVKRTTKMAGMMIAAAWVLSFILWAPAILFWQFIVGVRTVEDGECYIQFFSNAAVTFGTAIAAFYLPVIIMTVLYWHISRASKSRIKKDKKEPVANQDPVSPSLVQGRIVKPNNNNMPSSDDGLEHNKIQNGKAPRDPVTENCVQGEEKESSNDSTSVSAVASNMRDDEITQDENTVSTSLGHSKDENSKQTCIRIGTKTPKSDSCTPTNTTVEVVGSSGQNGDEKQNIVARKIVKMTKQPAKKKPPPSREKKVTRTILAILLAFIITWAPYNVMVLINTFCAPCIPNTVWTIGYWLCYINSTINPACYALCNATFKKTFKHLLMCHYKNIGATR
Method in brief: (§6)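 CHO-NFAT cells expressing the named muscarinic receptor (human M1–M4; rhesus, dog or rat M1 in CHO-K1) were plated at 25,000 cells/well and grown overnight at 37 °C, 6% CO2. Cells were loaded with 1 μM Fluo-4AM for 1 h, washed, and preincubated 4 min with serially diluted compound (final DMSO 0.67%). They were then stimulated 4 min with an EC20 of ACh, and Ca2+ flux was read by FLIPR384.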

[15] = target: Muscarinic acetylcholine receptor M3 (Homo sapiens) (UniProt P20309); experiment: Agonist activity at human muscarinic M3 receptor expressed in CHONFAT cells assessed as increase in acetylcholine-induced calcium mobilization at 10 uM preincubated for 4 mins measured after 1 hr by FLIPR assay; assay type: functional, cell-based; method in brief: as §6
Chain of Muscarinic acetylcholine receptor M3 (Homo sapiens) (P20309 whole entry, looked up): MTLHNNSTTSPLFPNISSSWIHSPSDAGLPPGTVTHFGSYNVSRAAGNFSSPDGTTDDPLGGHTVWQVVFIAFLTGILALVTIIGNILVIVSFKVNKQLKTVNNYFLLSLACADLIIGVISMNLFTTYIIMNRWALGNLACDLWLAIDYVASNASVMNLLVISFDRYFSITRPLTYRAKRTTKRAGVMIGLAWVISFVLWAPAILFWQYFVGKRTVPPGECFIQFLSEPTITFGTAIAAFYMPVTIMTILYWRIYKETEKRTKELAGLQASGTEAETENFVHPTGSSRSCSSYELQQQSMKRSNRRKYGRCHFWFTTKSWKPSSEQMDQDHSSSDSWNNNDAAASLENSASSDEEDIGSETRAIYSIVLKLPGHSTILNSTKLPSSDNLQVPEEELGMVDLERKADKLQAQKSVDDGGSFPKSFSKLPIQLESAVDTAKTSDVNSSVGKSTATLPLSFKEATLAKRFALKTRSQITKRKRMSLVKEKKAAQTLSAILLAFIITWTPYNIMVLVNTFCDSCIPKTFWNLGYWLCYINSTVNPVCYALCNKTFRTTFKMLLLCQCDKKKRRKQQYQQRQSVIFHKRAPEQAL

[16] = target: Voltage-gated inwardly rectifying potassium channel KCNH2 (Homo sapiens, UniProt Q12809); experiment: Inhibition of human ERG
Chain of Voltage-gated inwardly rectifying potassium channel KCNH2 (Q12809 whole entry): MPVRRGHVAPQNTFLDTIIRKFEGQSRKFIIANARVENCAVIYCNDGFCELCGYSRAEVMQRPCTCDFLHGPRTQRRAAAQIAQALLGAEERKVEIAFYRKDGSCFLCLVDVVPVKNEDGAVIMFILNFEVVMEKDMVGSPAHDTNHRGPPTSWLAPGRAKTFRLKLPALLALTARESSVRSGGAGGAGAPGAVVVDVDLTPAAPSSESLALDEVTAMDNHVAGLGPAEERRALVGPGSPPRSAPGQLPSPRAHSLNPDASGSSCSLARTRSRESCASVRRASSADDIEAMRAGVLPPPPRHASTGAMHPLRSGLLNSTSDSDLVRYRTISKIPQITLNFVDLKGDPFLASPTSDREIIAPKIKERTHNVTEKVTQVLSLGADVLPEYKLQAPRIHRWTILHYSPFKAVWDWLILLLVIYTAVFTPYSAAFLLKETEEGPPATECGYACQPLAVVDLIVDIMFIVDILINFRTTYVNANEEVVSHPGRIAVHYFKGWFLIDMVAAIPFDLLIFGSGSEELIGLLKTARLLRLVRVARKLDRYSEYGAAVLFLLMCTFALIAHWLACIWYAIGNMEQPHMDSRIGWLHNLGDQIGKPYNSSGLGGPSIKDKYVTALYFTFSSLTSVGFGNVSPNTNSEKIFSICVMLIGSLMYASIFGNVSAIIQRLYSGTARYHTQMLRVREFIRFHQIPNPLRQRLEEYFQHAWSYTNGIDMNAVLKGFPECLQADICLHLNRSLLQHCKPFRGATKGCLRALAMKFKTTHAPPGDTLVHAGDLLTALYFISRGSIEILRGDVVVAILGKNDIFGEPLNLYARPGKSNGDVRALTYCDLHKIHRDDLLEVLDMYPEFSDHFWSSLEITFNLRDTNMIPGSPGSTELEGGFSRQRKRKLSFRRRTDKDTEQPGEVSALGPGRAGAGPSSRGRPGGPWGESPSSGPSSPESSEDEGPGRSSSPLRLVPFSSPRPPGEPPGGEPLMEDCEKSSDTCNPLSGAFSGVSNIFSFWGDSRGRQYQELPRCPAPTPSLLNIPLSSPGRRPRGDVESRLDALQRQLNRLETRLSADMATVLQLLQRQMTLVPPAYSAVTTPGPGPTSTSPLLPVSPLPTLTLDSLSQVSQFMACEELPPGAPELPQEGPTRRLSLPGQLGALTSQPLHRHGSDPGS

[17] = target: T3, Muscarinic acetylcholine receptor M1 (Macaca mulatta) (UniProt P56489); experiment: Agonist activity at rhesus monkey muscarinic M1 receptor expressed in CHOK1 cells assessed as potentiation of acetylcholine-induced calcium mobilization preincubated for 4 mins measured after 1 hr by FLIPR assay; assay type: functional, cell-based; settings: CHO-K1; method in brief: as §6
T3 sequence (whole entry): T1 sequence (whole entry) with A265P, E277D

## N#CC1(c2ccccn2)CCN(Cc2cc(C(=O)O)c(=O)n3ccccc23)CC1 [MSD-M1PAM]
[1]
  fraction unbound: 0.318
[2]
  fraction unbound: 0.291
Plasma
  concentration: 1480 nM
Brain
  concentration: 306 nM
Cerebrospinal fluid
  concentration: 135 nM
[3]
  Kp: 0.23
[4]
  logP: 0.15
[5]
  bioavailability: 68%
[6]
  clearance: 13.5 mL/min/kg
[7]
  bioavailability: 62%
[8]
  half-life: 4.4 h
[9]
  bioavailability: 55%
[10]
  half-life: 3.6 h
[11]
  Stability: Stable
[12]
  Stability: Stable
[13]
  Activity: Active
[14]
  Activity: inactive
[15]
  Activity: inactive
[16]
  IC50: > 30 µM
[17]
  IP: 49 nM
